PolyA inhibitor – inhibitors of polyadenylation in S. cerevisiae. actives 0.02% (n = 300,000). activity score, % at 12 µM. S. cerevisiae SKY197-pL101 polyadenylation reporter, beta-gal luminescence; efflux-impaired pdr1/pdr3 knockout yeast; score 100 = 6 SD above DMSO;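 active = lowest replicate activity score at least 50, where 100 means six control SD above control mean; inconclusive = lowest score under 50 but half or more replicates reach 50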;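 also: yeast exposed to compound for 9 h at 30 °C; higher score means more reporter readthrough which indicates perturbed polyadenylation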
aDG glyco act – alpha-DG glycosylation activation. Pro5-aDG cells, alpha-DG glycosylation AlphaScreen (IIH6); 0% Pro5, 100% B10-LARGE cell signal. activation, % at 10 µM. actives 0.22% (n = 360,000). AID 624168;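 active = activation of at least 8% versus controls, or a plate z-score of at least 8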;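 also: Pro5 are CHO cells carrying HIG-tagged alpha-DG that lacks glycosylation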
Rce1 inhib – blocks yeast Ras-converting enzyme; actives 0.27% (n = 290,000); AID 2563; Q03530; yeast membranes, quenched prenylated peptide cleavage fluorescence; calls only;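 active = fall in fluorescence gain of 50% or more versus controls, with final raw signal at or below 3038400; inconclusive = same 50% fall but final raw signal above 3038400; inactive = fall in fluorescence gain under 50%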
Target sequence (Q03530 whole entry, looked up): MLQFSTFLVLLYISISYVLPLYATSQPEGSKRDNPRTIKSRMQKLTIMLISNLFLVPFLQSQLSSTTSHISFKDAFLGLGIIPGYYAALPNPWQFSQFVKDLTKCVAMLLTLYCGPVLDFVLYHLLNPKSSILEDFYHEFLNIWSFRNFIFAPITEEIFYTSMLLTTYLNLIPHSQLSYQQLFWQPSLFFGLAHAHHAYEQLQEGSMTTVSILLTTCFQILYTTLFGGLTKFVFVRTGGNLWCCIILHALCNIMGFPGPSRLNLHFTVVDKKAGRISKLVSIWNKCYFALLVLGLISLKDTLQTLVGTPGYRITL
T cell modulator – T cell immune modulators affecting CD8 T cell-vesicle binding; AID 2052; response (vesicle binding), % at 7 µM; actives 0.068% (n = 330,000); 2C CD8+ T cell-vesicle binding, flow cytometry; hits give low values;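 active = response, share of CD8 T cells binding vesicles, and their 90th percentile fluorescence all below set limits, cut at about 80% in these data, passing the limit was not always enough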;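 also: values below 100% mean blocked vesicle binding to the CD8+ T cells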
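Incubation: binding step 1.5 h, 37 °C, antibody labelling 20 min, ice; system: murine 2C transgenic CD8+ T lymphocytes; technique: cytometric PE anti-B7-1 and Alexa647 anti-CD8 signals after 1% paraformaldehyde fixation; also added: QL9-charged Drosophila Ld/ICAM-1/B7-1 vesicles; control set: naked versus QL9-loaded vesicles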
Each line names hits and unclear results; the compound was inactive in the other large screens. An excerpt weighted towards active compounds, which were near 0.51% of everything screened.

Cc1cc(N/N=C/c2ccc(O)c(C)c2O)nc(-c2ccccc2O)n1	Rce1 inhib active
Nn1c(-c2ccccc2)cc(-c2ccccc2)cc1=O	none
CCOc1ccc(Br)cc1S(=O)(=O)Nc1cccc(S(=O)(=O)N2CCOCC2)c1	none (no result: PolyA inhibitor, Rce1 inhib, T cell modulator)
CCc1cc(=O)oc2c3c(cc(OCC(=O)NCCCCCC(=O)O)c12)OC(C)(C)CC3	Rce1 inhib active
COc1ccc(C)cc1NC(=O)CNC(=O)[C@@H]1Cc2ccccc2CN1	none
Cc1cccc2[nH]c3c(N4CCC5(CC4)OCCO5)ncnc3c12	Rce1 inhib active
Cc1ccc(-c2cc(C)nc3nc(N)nn23)cc1	Rce1 inhib active
C[C@@H]1CN([C@H](C)CO)C(=O)CCCn2nncc2CO[C@@H]1CN(C)C(=O)c1ccc(N2CCN(C)CC2)cc1	none (no result: PolyA inhibitor, Rce1 inhib, T cell modulator)
Cc1c(C)c2c(OCC(=O)NCc3ccncc3)cc3c(c2oc1=O)CCC(C)(C)O3	Rce1 inhib active
CC1CCCC(NC(=O)COC(=O)CCC(=O)c2ccc(F)cc2)C1C (centres undefined)	none (no result: PolyA inhibitor, Rce1 inhib)
COCc1cccc(-c2csc(C(C)(NC(C)=O)c3ccc(OC)cc3)n2)c1 (centres undefined)	none (no result: PolyA inhibitor, Rce1 inhib, T cell modulator)
COc1ccc([C@H]2[C@H](C(=O)OC(C)(C)C)N3N=Cc4ccccc4C3C23C(=O)c2ccccc2C3=O)c(OC)c1 (some centres undefined)	none
Cc1ccc(-c2cc(C)nc3ncnn23)cc1	none
CCOc1cc2c(cc1/C=C1/NC(=O)N(CC(=O)OC)C1=O)OCO2	none
COc1ccc(OC)c(Nc2nc(NCCO)c3ccccc3n2)c1	PolyA inhibitor 67
CCc1ccccc1NC(=O)NC1CC2CCC(C1)N2Cc1cccs1 (centres undefined)	none
COc1ccc(CN2C(=O)CN(S(C)(=O)=O)CC2(C)C(=O)Nc2c(C)cccc2C)cc1 (centres undefined)	none (no result: PolyA inhibitor, Rce1 inhib, T cell modulator)
Cc1cc(S(=O)(=O)N2CCN(Cc3ccccc3)CC2)c(C)s1	T cell modulator 74.3
CCCNc1c(NS(=O)(=O)c2ccc(NC(=O)CC)cc2)c(=O)oc2ccccc12	aDG glyco act 6.5
O=C(Nc1ccc(F)cc1)Oc1ccccc1N1CCOCC1	Rce1 inhib active
S=C(NCCN1CCOCC1)Nc1ccc(Cl)cc1Cl	none
O=C(O)c1ccc2cccc(Cl)c2c1O	Rce1 inhib active
CCOC(=O)c1c(NC(=O)COc2ccccc2F)sc2c1CC(C)(C)NC2(C)C	Rce1 inhib active
Cc1cccc(NC(=O)c2cccc([N+](=O)[O-])c2O)c1C	none (no result: PolyA inhibitor, Rce1 inhib, T cell modulator)
CCOC(=O)c1c(NC(=O)CSc2ncccn2)sc2c1CC(C)(C)NC2(C)C	none
O=C1NN(c2ccccc2)C(=O)/C1=C/c1ccc(Sc2ccc(Cl)cc2)o1	aDG glyco act 2.6
CC1=CC2=NC(=O)CC(C)(C(=O)N(CC(=O)NC3CCCC3)Cc3ccccc3)N2C=C1 (centres undefined)	Rce1 inhib active
N#CC(C#N)c1ccnc2ccccc12	none (no result: PolyA inhibitor, Rce1 inhib, T cell modulator)
CCn1c2ccccc2c2cc(/C=N/NC(=O)c3ccc(O)cc3)ccc21	Rce1 inhib active
CC1CCC/C(=C\Nc2ccccc2C(=O)O)C1=O (centres undefined)	Rce1 inhib active
O=C(COc1ccccc1)Nc1cc(S(=O)(=O)N2CCOCC2)ccc1N1CCCC1	none (no result: PolyA inhibitor, Rce1 inhib)
Cc1ccc(CN2CCc3c(OCC(=O)Nc4cc(C)ccc4C)cccc3C2=O)cc1	none (no result: aDG glyco act)
COc1ccccc1C(=O)NNC(=O)c1cccc(Cl)c1	none
COc1cccc(-c2cc(C(F)(F)F)n3ncc(C(=O)O)c3n2)c1	none
Cc1c(C(=O)NCc2ccc(Cl)c(Cl)c2)sc(=O)n1Cc1cccc(F)c1	none (no result: PolyA inhibitor, Rce1 inhib, T cell modulator)
CC(C)OCCCN(C)C1CCN(S(=O)(=O)c2csc(C(N)=O)c2)CC1	none
CCOc1ccc(S(=O)(=O)N2CCCCC2)cc1NC(=O)Cc1cc(OC)c(OC)c(OC)c1	none (no result: PolyA inhibitor, Rce1 inhib, T cell modulator)
COC(=O)CN(n1cnnc1)S(=O)(=O)c1ccccc1Cl	T cell modulator 67 (no result: Rce1 inhib)
COc1cccc(-c2ccc(C3=CC(=O)CC(C)(C)C3=O)cc2)c1OC	none (no result: PolyA inhibitor, Rce1 inhib, T cell modulator)
Cc1nc2ccccc2cc1C(=O)N/N=C/c1cccs1	T cell modulator 0.0
COCCCNc1nc2c(c(=O)[nH]c(=O)n2C)n1CC(O)COc1ccccc1C (centres undefined)	none
Cc1cc(C)c2nc(N(CCCN(C)C)C(=O)c3ccc4c(c3)CCCC4)sc2c1	Rce1 inhib active (no result: aDG glyco act)
COc1ccccc1Nc1nc(NCCO)c2ccccc2n1	none (no result: aDG glyco act, T cell modulator)
O=C(NC1CCCC1)C1CCCN1C(=O)Nc1ccc(Cl)cc1 (centres undefined)	T cell modulator 0.0
CSC1=NC=C(C#N)C2=NC(c3c(Cl)cccc3Cl)NN12 (centres undefined)	none (no result: PolyA inhibitor, Rce1 inhib, T cell modulator)
Cc1ccc(C(=O)N/N=C/c2cn(Cc3ccccc3)c3ccccc23)cn1	none
CCOC(=O)C1CCCN(S(=O)(=O)c2ccc(S(=O)(=O)N(CC)CC)cc2)C1 (centres undefined)	aDG glyco act 7.4
CCn1c2ccccc2c2cc(/C=N/NC(=O)c3ccncc3)ccc21	none
c1ccc(-c2nnc(-c3ccncc3)nc2-c2ccccc2)cc1	Rce1 inhib active
COc1ccc([C@H]2[C@H](C(=O)OC(C)(C)C)N3N=Cc4ccccc4C3C23C(=O)c2ccccc2C3=O)cc1OC (some centres undefined)	aDG glyco act 9.9
O=C1Cn2nnc(-c3ccccc3)c2C2c3ccccc3CCN12 (centres undefined)	none (no result: PolyA inhibitor, Rce1 inhib, T cell modulator)
CC(CCc1ccccc1)NC(=O)CN1C(=O)NC2(CCCCC2C)C1=O (centres undefined)	none (no result: PolyA inhibitor, Rce1 inhib)
COc1ccc(Cc2nc3ccc(C(=O)N4CCCC4)cc3o2)cc1	Rce1 inhib active
Cc1ccccc1NS(=O)(=O)c1ccc(C(=O)NCC(c2ccco2)N(C)C)cc1 (centres undefined)	none
COc1cc(/C=C2\SC(=S)N(NC(=O)c3ccc(O)cc3)C2=O)ccc1O	none
OC(c1ccccc1)C(NCCNCc1ccccc1)c1ccccc1 (centres undefined)	none (no result: PolyA inhibitor, Rce1 inhib, T cell modulator)
CCOCCOC(=O)c1[nH]c2c(c1C)C(=O)CC(c1ccccc1)C2 (centres undefined)	aDG glyco act 2.2
O=C(O)CCc1ccc(-c2cccs2)n1Cc1ccco1	Rce1 inhib active
O=C1CSC(c2cn(-c3ccccc3)nc2-c2cc3ccccc3oc2=O)N1Cc1ccco1 (centres undefined)	Rce1 inhib active
O=S(=O)(c1ccc(Cl)cc1)N1CCC(O)(c2cccnc2)CC1	T cell modulator 0.0
O=C(c1ccccc1Cl)N1CCC(O)(c2cccnc2)CC1	none
CN(Cc1ccco1)C(=O)CC[C@H]1O[C@@H](n2ccc(=O)[nH]c2=O)[C@H](O)[C@@H]1O	none (no result: PolyA inhibitor, Rce1 inhib, T cell modulator)
O=C(Nc1cc(S(=O)(=O)N2CCCCC2)ccc1Cl)c1ccccc1NS(=O)(=O)c1ccc(F)cc1	Rce1 inhib active
O=C(Nc1ccc(N2CCN(C(=O)c3ccco3)CC2)c(Cl)c1)c1cc2ccccc2o1	none
Cc1c(C(=O)Nc2nc3ccccc3[nH]2)cccc1[N+](=O)[O-]	none
